Experimental data taken from ChEMBL document CHEMBL2311367, “Synthesis, biological evaluation, and molecular modeling of glycyrrhizin derivatives as potent high-mobility group box-1 inhibitors with anti-heart-failure activity in vivo” (J Med Chem, 2013).
Substitutions are numbered along the chain they refer to. Active and inactive are the calls of the source. No cut-off for these calls is given here.

Experiments:
[1] = test system: Mus musculus; assay: Cardioprotective activity against DOX-induced acute heart failure DCM in ip dosed C57BL/6J mouse model assessed as increase in fractional shortening administered qd from day 10 post DOX-challenge measured after 50 days by echocardiography; format: functional, organism-based
[2] = test system: Mus musculus; assay: Cardioprotective activity against DOX-induced acute heart failure DCM in ip dosed C57BL/6J mouse model assessed as improvement in the maximum descending rate of the LV pressure administered qd from day 10 post DOX-challenge measured after 50 days by echocardiography; format: functional, organism-based
[3] = test system: Mus musculus; assay: Cardioprotective activity against DOX-induced acute heart failure DCM in ip dosed C57BL/6J mouse model assessed as improvement in the maximum ascending rate of the LV pressure administered qd from day 10 post DOX-challenge measured after 50 days by echocardiography; format: functional, organism-based
[4] = test system: Mus musculus; assay: Cardioprotective activity against DOX-induced acute heart failure DCM in ip dosed C57BL/6J mouse model assessed as increase in ejection fraction administered qd from day 10 post DOX-challenge measured after 50 days by echocardiography; format: functional, organism-based
[5] = test system: Mus musculus; assay: Cardioprotective activity against DOX-induced acute heart failure DCM in ip dosed C57BL/6J mouse model assessed as increase in survival rate administered qd from day 10 post DOX-challenge measured after 50 days by echocardiography; format: functional, organism-based
[6] = molecular target: T1, High mobility group protein B1 (Mus musculus) (UniProt P63158); assay: Inhibition of HMGB1 in mouse RAW264.7 cells assessed as LPS-induced TNFalpha release treated for 2 hrs prior to LPS-challenge measured after 16 hrs by ELISA; format: cell-based
T1 sequence (whole entry): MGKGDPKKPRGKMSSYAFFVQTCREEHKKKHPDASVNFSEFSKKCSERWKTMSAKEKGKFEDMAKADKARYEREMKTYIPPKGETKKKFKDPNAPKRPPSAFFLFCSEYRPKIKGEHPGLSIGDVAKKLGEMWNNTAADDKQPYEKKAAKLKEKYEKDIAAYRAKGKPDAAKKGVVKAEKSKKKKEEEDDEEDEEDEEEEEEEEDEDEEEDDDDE
Method in brief: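 RAW 264.7 murine macrophage-like cells grown in RPMI 1640 with 10% heat-inactivated FBS and 2 mM glutamine, 5% CO2. Compounds or HMGB1 neutralizing antibody added 2 h before LPS (0.01 ng/mL), then 16 h stimulation; TNF-α in supernatant measured by ELISA. Each compound run at least twice in triplicate; ED50 given with 95% confidence interval.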

[7] = test system: Mus musculus; assay: Cardioprotective activity against DOX-induced chronic heart failure DCM ip dosed C57BL/6J mouse model assessed as improvement of LV diastolic anterior wall administered qd from day 70 post DOX challenge measured after 35 days; format: functional, organism-based
[8] = test system: Mus musculus; assay: Cardioprotective activity against DOX-induced chronic heart failure DCM ip dosed C57BL/6J mouse model assessed as improvement of fractional shortening administered qd from day 70 post DOX challenge measured after 35 days; format: functional, organism-based
[9] = test system: Mus musculus; assay: Cardioprotective activity against DOX-induced chronic heart failure DCM ip dosed C57BL/6J mouse model assessed as improvement of ejection fraction administered qd from day 70 post DOX challenge measured after 35 days; format: functional, organism-based
[10] = test system: Mus musculus; assay: Cardioprotective activity against DOX-induced chronic heart failure DCM ip dosed C57BL/6J mouse model assessed as improvement of systolic interventricular septum administered qd from day 70 post DOX challenge measured after 35 days; format: functional, organism-based
[11] = test system: Mus musculus; assay: Cardioprotective activity against DOX-induced chronic heart failure DCM ip dosed C57BL/6J mouse model assessed as improvement of diastolic interventricular septum administered qd from day 70 post DOX challenge measured after 35 days; format: functional, organism-based
[12] = test system: Mus musculus; assay: Cardioprotective activity against DOX-induced chronic heart failure DCM ip dosed C57BL/6J mouse model assessed as increase in survival rate administered qd from day 70 post DOX challenge measured after 35 days; format: functional, organism-based
Method in brief: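 Chronic DOX model: ip DOX at 3.5 mg/kg weekly for 8 weeks, then once-daily treatment with the indicated agent beginning two weeks after the last DOX dose. Survival followed by Kaplan-Meier curves and compared with a log rank test, n = 20/group.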

[13] = molecular target: T2, High mobility group protein B1 (Homo sapiens, UniProt P09429); assay: Binding affinity to HMGB1 (unknown origin)
T2 sequence (P09429 whole entry): T1 sequence (whole entry) with D189E, E202D

Structure (SMILES)	Activity [1]	Activity [2]	Activity [3]	Activity [4]	Activity [5]	ED50 [6]	further results
CC1(C)[C@@H](O[C@H]2O[C@H](C(=O)O)[C@@H](O)[C@H](O)[C@H]2O[C@@H]2O[C@H](C(=O)O)[C@@H](O)[C@H](O)[C@H]2O)CC[C@]2(C)[C@H]3C(=O)C=C4[C@@H]5C[C@@](C)(CNCC(=O)O)CC[C@]5(C)CC[C@@]4(C)[C@]3(C)CC[C@@H]12	inactive	inactive	inactive	inactive	inactive		inhibition [6]: inactive
CC1(C)[C@@H](O[C@H]2O[C@H](C(=O)O)[C@@H](O)[C@H](O)[C@H]2O[C@@H]2O[C@H](C(=O)O)[C@@H](O)[C@H](O)[C@H]2O)CC[C@]2(C)[C@H]3C(=O)C=C4[C@@H]5C[C@@](C)(CN[C@@H](Cc6ccc(O)cc6)C(=O)O)CC[C@]5(C)CC[C@@]4(C)[C@]3(C)CC[C@@H]12							inhibition [6]: inactive
CC1(C)[C@@H](O[C@H]2O[C@H](C(=O)O)[C@@H](O)[C@H](O)[C@H]2O[C@@H]2O[C@H](C(=O)O)[C@@H](O)[C@H](O)[C@H]2O)CC[C@]2(C)[C@H]3C(=O)C=C4[C@@H]5C[C@@](C)(CNC6CCCCC6)CC[C@]5(C)CC[C@@]4(C)[C@]3(C)CC[C@@H]12						193 µM	
CC1(C)[C@@H](O[C@H]2O[C@H](C(=O)O)[C@@H](O)[C@H](O)[C@H]2O[C@@H]2O[C@H](C(=O)O)[C@@H](O)[C@H](O)[C@H]2O)CC[C@]2(C)[C@H]3C(=O)C=C4[C@@H]5C[C@@](C)(CN[C@@H](Cc6ccccc6)C(=O)O)CC[C@]5(C)CC[C@@]4(C)[C@]3(C)CC[C@@H]12							inhibition [6]: inactive
CCCNC[C@@]1(C)CC[C@]2(C)CC[C@]3(C)C(=CC(=O)[C@@H]4[C@@]5(C)CC[C@H](O[C@H]6O[C@H](C(=O)O)[C@@H](O)[C@H](O)[C@H]6O[C@@H]6O[C@H](C(=O)O)[C@@H](O)[C@H](O)[C@H]6O)C(C)(C)[C@@H]5CC[C@]43C)[C@@H]2C1						226 µM	
CC1(C)[C@@H](O[C@H]2O[C@H](C(=O)O)[C@@H](O)[C@H](O)[C@H]2O[C@@H]2O[C@H](C(=O)O)[C@@H](O)[C@H](O)[C@H]2O)CC[C@]2(C)[C@H]3C(=O)C=C4[C@@H]5C[C@@](C)(CN[C@@H](Cc6c[nH]c7ccccc67)C(=O)O)CC[C@]5(C)CC[C@@]4(C)[C@]3(C)CC[C@@H]12	Active	Active	Active	Active	Active	144 µM	
C[C@H](NC[C@@]1(C)CC[C@]2(C)CC[C@]3(C)C(=CC(=O)[C@@H]4[C@@]5(C)CC[C@H](O[C@H]6O[C@H](C(=O)O)[C@@H](O)[C@H](O)[C@H]6O[C@@H]6O[C@H](C(=O)O)[C@@H](O)[C@H](O)[C@H]6O)C(C)(C)[C@@H]5CC[C@]43C)[C@@H]2C1)C(=O)O		Active	Active	inactive	inactive	337 µM	
CC1(C)[C@@H](O[C@H]2O[C@H](C(=O)O)[C@@H](O)[C@H](O)[C@H]2O[C@@H]2O[C@H](C(=O)O)[C@@H](O)[C@H](O)[C@H]2O)CC[C@]2(C)[C@H]3C(=O)C=C4[C@@H]5C[C@@](C)(CN[C@@H](CCC(=O)O)C(=O)O)CC[C@]5(C)CC[C@@]4(C)[C@]3(C)CC[C@@H]12	Active	Active	Active	Active	Active	141 µM	Activity [7]: Active; Activity [8]: Active; Activity [9]: Active; Activity [10]: Active; Activity [11]: Active; Activity [12]: Active
CC1(C)[C@@H](O[C@H]2O[C@H](C(=O)O)[C@@H](O)[C@H](O)[C@H]2O[C@@H]2O[C@H](C(=O)O)[C@@H](O)[C@H](O)[C@H]2O)CC[C@]2(C)[C@H]3C(=O)C=C4[C@@H]5C[C@@](C)(CN[C@@H](CO)C(=O)O)CC[C@]5(C)CC[C@@]4(C)[C@]3(C)CC[C@@H]12	Active	Active	Active	Active	Active	161 µM	
CC1(C)[C@@H](O[C@H]2O[C@H](C(=O)O)[C@@H](O)[C@H](O)[C@H]2O[C@@H]2O[C@H](C(=O)O)[C@@H](O)[C@H](O)[C@H]2O)CC[C@]2(C)[C@H]3C(=O)C=C4[C@@H]5C[C@@](C)(C(=O)O)CC[C@]5(C)CC[C@@]4(C)[C@]3(C)CC[C@@H]12 [GLYCYRRHIZIN]						70 µM	Kd [13]: 150 µM
CC1(C)[C@@H](O[C@H]2O[C@H](C(=O)O)[C@@H](O)[C@H](O)[C@H]2O[C@@H]2O[C@H](C(=O)O)[C@@H](O)[C@H](O)[C@H]2O)CC[C@]2(C)[C@H]3C(=O)C=C4[C@@H]5C[C@@](C)(CN[C@@H](CC(=O)O)C(=O)O)CC[C@]5(C)CC[C@@]4(C)[C@]3(C)CC[C@@H]12	Active	Active	Active	Active	Active	144 µM	Activity [7]: inactive; Activity [8]: inactive; Activity [9]: inactive; Activity [10]: inactive; Activity [11]: inactive; Activity [12]: inactive
